Bioassay records from PubChem.
This is a sample that favours compounds with a hit; in the whole collection about 1.6% have one here.
Arr AP2 block: inhibitors of human beta-arrestin and AP2 interaction | FITC-arrestin peptide / GST-AP2 beads, flow cytometry; AP2 beta2 appendage carries R879A mutation | inhibition, % at 10 µM | actives 0.31% (n = 340,000);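 active = inhibition above a set limit, near 3 SD of compounds lacking own fluorescence, cut at about 54% in these data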
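Material – AP2 appendage R879A on GSH beads · Buffer or medium – PBS with 0.05% Tween 20 and 0.1% BSA · Probe or stimulus – fluorescein-tagged arrestin peptide at 50 nM final · Incubation – compound with beads 12 min RT, then probe 1 h RT · Detection – high-throughput flow cytometry of beads, ex 488, em 535 nm · Evaluation – percent response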
TbMetRS inhib: blocks T. brucei methionyl-tRNA synthetase activity | actives 0.4% (n = 360,000) | inhibition, % at 11.9 µM | purified T. brucei MetRS, ATP depletion, Kinase-Glo luminescence;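 active = inhibition above a per-plate cutoff of the control wells' mean inhibition plus 3 SD, cut at about 5.5% in these data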
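Material: T. brucei methionyl-tRNA synthetase, purified; reagent: substrates ATP, L-methionine and bulk Escherichia coli tRNA; dosing: 11.9 µM single point; timing: 15 min plus 2 h at 25 °C; detection: luminescence of leftover ATP; evaluation: % inhibition; control set: DMSO-only wells as low control; replicates: singlicate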
Rin1-Abl PPI inh: human Rin1-Abl interaction inhibition. P00519+Q13671. TR-FRET Rin1/Abl binding, biochemical. inhibition, % at 7.35 µM. actives 0.4% (n = 360,000); in the data active = inhibition above about 5%, passing the limit was not always enough
MT1-MMP act inh: MT1-MMP (human) activation inhibition; HT1080 RFP-PRO-GFP cells, GFP/RFP ratio fluorescence, overnight; percent of plate control window, DMSO zero; GFP/RFP ratio change, % at 20 µM; actives 0.061% (n = 360,000); AID 651647;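 active = GFP/RFP ratio change of at least 30% with cell ATP level not reduced by more than half and red fluorescence within 50% of control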
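Assay system: RFP-PRO-GFP reporter HT1080 cells; read-out basis: GFP/RFP fluorescence ratio; benchmarks: DMSO wells and RFP-L50D-GFP cells; doses: 20 µM single dose, 1% DMSO; schedule: overnight cell settling, then overnight compound exposure, 37 °C, 5% CO2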
SKN-1 block: inhibitors of C. elegans SKN-1 | C. elegans VP596 Pgst-4::GFP/RFP ratio, acrylamide-induced, 24 h | actives 0.49% (n = 360,000) | inhibition, % at 21.8 µM;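 active = interference check ratio from 0.5 to 1.5 plus GFP to RFP signal ratio inhibition reaching or exceeding a fixed threshold, cut at about 30% in these data, passing the limit was not always enough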
Arr-AP2 CP1: blocks beta-arrestin peptide binding to human AP2 | GST-AP2 beads, FITC arrestin peptide binding, flow cytometry; GST-fused beta2-adaptin appendage, R879A mutant | actives 2% (n = 1,300) | inhibition, % at 10 µM | shares compounds with Arr AP2 block;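 active = inhibition above a set limit, roughly 3 SD of non-fluorescent compound noise, cut at about 38% in these data; inactive = inhibition at or below that limit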;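 note: loss of bead fluorescence from 50 nM FITC arrestin peptide bound to appendage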
Target sequence (P63010 whole entry, looked up, the tested form may be a part, one chain of several): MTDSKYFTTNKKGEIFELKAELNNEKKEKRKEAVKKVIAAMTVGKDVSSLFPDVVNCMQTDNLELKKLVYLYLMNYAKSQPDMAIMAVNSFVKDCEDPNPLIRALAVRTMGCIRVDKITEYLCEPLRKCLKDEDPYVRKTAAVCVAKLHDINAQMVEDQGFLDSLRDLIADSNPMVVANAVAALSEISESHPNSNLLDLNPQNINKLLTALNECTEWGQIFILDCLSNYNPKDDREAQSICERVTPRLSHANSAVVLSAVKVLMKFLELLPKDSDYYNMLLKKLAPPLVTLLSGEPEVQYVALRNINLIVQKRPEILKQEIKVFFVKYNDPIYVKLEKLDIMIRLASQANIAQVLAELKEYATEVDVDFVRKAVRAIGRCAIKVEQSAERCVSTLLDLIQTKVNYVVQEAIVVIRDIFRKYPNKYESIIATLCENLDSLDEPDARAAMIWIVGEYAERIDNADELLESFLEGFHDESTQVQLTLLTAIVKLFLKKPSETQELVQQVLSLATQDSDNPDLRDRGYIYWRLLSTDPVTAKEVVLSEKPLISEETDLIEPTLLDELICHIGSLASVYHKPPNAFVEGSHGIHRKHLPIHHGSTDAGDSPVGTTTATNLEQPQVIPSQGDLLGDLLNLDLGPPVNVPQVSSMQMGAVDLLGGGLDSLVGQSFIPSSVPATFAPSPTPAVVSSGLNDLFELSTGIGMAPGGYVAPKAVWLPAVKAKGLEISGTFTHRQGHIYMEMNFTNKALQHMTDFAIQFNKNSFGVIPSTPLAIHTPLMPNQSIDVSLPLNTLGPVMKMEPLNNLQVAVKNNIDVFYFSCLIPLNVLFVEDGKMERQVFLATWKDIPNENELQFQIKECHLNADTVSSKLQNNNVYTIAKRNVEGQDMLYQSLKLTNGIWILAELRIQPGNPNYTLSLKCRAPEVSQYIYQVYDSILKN
GST GSH counter: disrupts GST binding to glutathione beads, arrestin-AP2 artifact | shares compounds with Arr AP2 block | GST-fluorescein binding to GSH beads, fluorescence, counter-screen | inhibition, % at 10 µM | actives 2% (n = 1,300);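 active = inhibition above 50%, about 3 SD of the inhibition seen with non-fluorescent compounds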;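 note: fluorescein maleimide labelled GST captured on 4 micron glutathione beads; higher means more loss of bead fluorescence from quenching or blocked binding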
Numbers stand for hits; 0 = inactive; - = not tested or not shown.

SMILES	Arr AP2 block	TbMetRS inhib	Rin1-Abl PPI inh	MT1-MMP act inh	SKN-1 block	Arr-AP2 CP1	GST GSH counter
CNC[C@@H]1OCc2ccccc2-c2c(n(C)c3ccccc23)C(=O)N([C@H](C)CO)C[C@@H]1C	-	0	0	0	0	-	-
CCOc1ccc(S(=O)(=O)Nc2ccn(C)n2)cc1	77.3	0	0	0	0	0	0
COc1cc2c(cc1NC(=O)Nc1ccccc1)oc1ccccc12	0	0	0	0	0	0	0
CC12CCC(=O)N1C(C(=O)Nc1nnc(SCc3ccccc3)s1)CS2 (stereo not given)	0	0	0	0	0	-	-
O=C(Nc1ccc(F)cc1)C(c1ccccc1OC(F)(F)F)N1CCN(C(=O)c2ccco2)CC1 (stereo not given)	-	0	-	0	0	-	-
COc1cccc(CN2CCC2(C)C(=O)Nc2ccc3c(c2)CCN3C(C)=O)c1F (stereo not given)	-	0	0	0	0	-	-
COCCCn1cc(CN2CC(N3CCSCC3)CS2(=O)=O)nn1 (stereo not given)	-	0	-	0	0	-	-
Cc1ccc(N(CC(=O)Nc2ccc(S(=O)(=O)N3CCOCC3)cc2)S(C)(=O)=O)cc1C	0	0	0	0	0	-	-
N#Cc1ccccc1NC(=O)C1CCCO1 (stereo not given)	-	0	0	0	0	-	-
CCc1ccc(N2C(=O)Cc3c2nc(N)c(C#N)c3N)cc1	0	0	0	0	0	-	-
Cc1cc2ccccc2n1CCNC(=O)Cc1ccccc1	0	0	0	0	0	-	-
O=C1CC(c2ccco2)CC(O)=C1C=NCCN1CCN(C(=O)Nc2ccc(Cl)cc2)CC1 (stereo not given)	0	0	0	0	0	-	-
N#Cc1nc(-c2ccco2)oc1NCc1ccc(F)cc1	72	0	0	0	0	0	0
CCc1ccccc1NC(=O)Nc1cccn(Cc2ccc(F)cc2)c1=O	58.2	0	0	0	0	0	0
S=C(NCc1ccco1)Nc1cccc(Cl)c1	58.8	0	0	0	0	0	0
CC[n+]1c(/C=C/Nc2ccccc2)oc2ccc(OC)cc21	58	0	0	0	0	0	0
CC[n+]1c(/C=C/Nc2ccccc2)oc2ccccc21	0	0	0	0	0	-	-
CN(Cc1ccccc1)C(=O)c1ccc(NC(=O)Cc2cccc(NC(=O)C3CCN(C(=O)C4CCCCC4)CC3)c2)cc1	0	0	0	-	0	-	-
COc1cccc(-c2cccc(NC(=O)C3CCN(C4CCOCC4)CC3)c2)c1	0	0	0	0	0	-	-
Cc1cc(C)cc(NC(=O)C(=O)NCC2CCCN2S(=O)(=O)c2cccs2)c1 (stereo not given)	69	0	0	0	0	0	0
COc1ccc(NC(=O)c2cccs2)cc1NC(=O)c1ccco1	0	0	0	0	0	-	-
CC1CN(C(=O)COc2ccc3ccccc3c2Br)CC(C)O1 (stereo not given)	67.1	0	0	0	0	0	0
Cc1ccc(CNc2ncnc3ccc(-c4ccoc4C)cc23)o1	-	0	0	0	0	-	-
O=C(CCCCCNC(=O)c1ccccc1)N/N=C/c1ccc(O)cc1O	59.8	0	0	0	0	0	0
COc1ccccc1-n1c(SCC(=O)NC2CC2)nc2ccccc2c1=O	60	0	0	0	0	0	0
SMILES	Arr AP2 block	TbMetRS inhib	Rin1-Abl PPI inh	MT1-MMP act inh	SKN-1 block	Arr-AP2 CP1	GST GSH counter
COc1ccccc1-c1cn(CC[C@@H]2CC[C@H](NC(=O)C3CCC3)[C@@H](CO)O2)nn1	-	0	-	0	0	-	-
CN1CCN(CC(=O)Nc2sc3c(c2C(=O)Nc2ccccc2)CCCC3)CC1	0	0	0	0	0	-	-
O=C(Nc1ccc2ccccc2c1)C(c1ccccc1)n1c(=O)c(-c2cc3ccccc3[nH]2)nc2ccccc21 (stereo not given)	-	0	-	0	0	-	-
COC(=O)c1ccc2nc(-c3ccc(F)cc3)c(Cc3ccsc3)n2c1	-	0	0	0	0	-	-
CCN(CC)c1ccc(N=C2C=CC(=O)C=C2NC(C)=O)cc1	-	0	0	0	0	-	-
O=C1CC(c2ccco2)CC(O)=C1C=NCCN1CCN(C(=S)Nc2ccccc2)CC1 (stereo not given)	56	0	0	0	0	0	0
Cc1cc(C)nc(N(C#N)Cc2ccc([N+](=O)[O-])cc2)n1	0	0	0	0	0	-	-
Cc1cc(C(=O)Nc2cccc(S(=O)(=O)N3CCOCC3)c2)c2ccccc2n1	0	0	0	0	0	0	0
Nc1nc(SCc2cccnc2)c2ncn(C3OC(CO)C(O)C3O)c2n1 (stereo not given)	0	0	0	0	0	-	-
O=C(Nc1ccc2c(c1)OCCO2)C1c2ccccc2OCC(=O)N1CCc1c[nH]c2ccccc12 (stereo not given)	-	0	-	0	0	-	-
COc1ccc(CN(C)C(=O)c2ccccc2OCc2c(C)noc2C)c(OC)c1	0	0	0	0	0	-	-
CC(C)c1nc2sc3c(NCc4ccco4)ncnc3c2c2c1COC(C)(C)C2	101.2	0	0	0	0	0	0
CCOc1ccc(/C=C/C(=O)NCCc2ccc(OC)c(OC)c2)cc1	56.5	0	0	0	0	0	0
COc1ccc(NS(=O)(=O)c2cccc(C(=O)NCC3(N(C)C)CCCCC3)c2)cc1	55.4	0	0	0	0	0	0
O=C(c1ccccc1)N(NC(=O)C(O)(c1ccccc1)c1ccccc1)c1cccc(F)c1	0	0	0	0	0	-	-
CCOC(=O)C1=C(COC(=O)C(CC)Oc2ccccc2)NC(=O)NC1C (stereo not given)	0	0	0	0	0	0	0
CC(=O)N[C@@H]1[C@@H](O)[C@@H]2OC(c3ccccc3)OC[C@H]2O[C@@H]1N=[N+]=[N-] (stereo not given in full)	56.2	0	0	0	0	0	0
O=C(Nc1cnc2ccccc2c1)C1COc2ccccc2O1 (stereo not given)	69	0	0	0	0	0	0
O=C(CSc1ccc(-c2ccccc2)nn1)NC1CCCC1	0	0	0	0	0	-	-
CC(=O)Nc1ccc(NC(=O)CSc2nnc(C)n2-c2ccccc2)cc1	60	0	0	0	0	0	0
c1ccc(-c2cnnc(SCc3cn4cccnc4n3)n2)cc1	60.3	0	0	0	0	0	0
Cc1ccc(S(=O)(=O)NCCC(=O)N2CCCCCCC2)cc1C	0	0	0	0	0	-	-
Cc1ccc(NC2CNC(=O)NC2=O)cc1C (stereo not given)	0	0	0	0	0	-	-
O=C(CCNC(=O)C1CCN(S(=O)(=O)c2ccccc2)CC1)NCc1ccc(Cl)cc1	63	0	0	0	0	0	0
